# A selection: hits, their analogues and other compounds. The true share with any hit is near 4.6%.
# CHO parental Ca = counter-screen: ATP calcium response change in parental CHO cells | parental CHO-K1, ATP-induced calcium, Fluo-8 fluorescence | inhibition, % at 5.6 µM | hit rate 0.63% among 330,000;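 active means inhibition above that plate's mean sample inhibition plus 3 SD, cut at about 26% in these data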;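 further: 0% = ATP-challenged DMSO wells and 100% = DMSO wells without ATP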
#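 Test system: untransfected parental CHO cell line; also added: ATP stimulus; dosing: 5.6 µM, single dose; signal: calcium-sensitive Fluo-8 fluorescence; measure: percent inhibition of ATP-evoked calcium rise, normalized to controls; benchmarks: low control ATP plus DMSO, high control DMSO only; replication: one well per compound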
# OX1R antag-1 = blocks the human orexin 1 receptor | hit rate 0.43% among 330,000 | AID 434989 | inhibition, % at 5 µM | CHO/OX1R cells, Fluo-8 calcium fluorescence, orexin A;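 active means inhibition above its plate's threshold, mean inhibition of all tested compounds on the plate plus 3 SD, cut at about 37% in these data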;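 further: 0% = orexin A challenge wells and 100% = SB-334867-A antagonist wells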
# TAAR1 agonist = agonists of human TAAR1; Q96RJ0; CHO RD-HGA16 TAAR1, Fluo-8 calcium fluorescence; vehicle wells 0%, saturating PEA agonist 100%; activation, % at 3 µM; hit rate 0.99% among 360,000; AID 624467;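 active means activation above the mean activation of all test compounds in the run plus 3 SD, cut at about 38% in these data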
# Target sequence (Q96RJ0 whole entry, looked up): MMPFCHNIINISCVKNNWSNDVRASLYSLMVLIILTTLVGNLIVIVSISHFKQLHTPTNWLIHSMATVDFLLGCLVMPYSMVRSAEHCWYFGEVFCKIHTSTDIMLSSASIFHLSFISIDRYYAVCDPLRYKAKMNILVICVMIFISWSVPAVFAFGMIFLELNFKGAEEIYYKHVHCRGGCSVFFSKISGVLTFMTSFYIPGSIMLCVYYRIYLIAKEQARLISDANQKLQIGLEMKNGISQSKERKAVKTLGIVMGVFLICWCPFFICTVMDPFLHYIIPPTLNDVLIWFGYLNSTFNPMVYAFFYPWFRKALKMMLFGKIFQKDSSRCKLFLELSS
#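 Assay system – CHO-derived RD-HGA16 cells with stable Gα16 and human TAAR1 · Compound dosing – one-point dosing at 3 µM (nominal) · Incubation – 17-24 h seeding, 75 min 37 °C dye, 30 min RT · Measured by – kinetic Fluo-8 calcium fluorescence · Control set – DMSO vehicle as 0%, PEA at EC100 as 100% · Repeats – single well for each compound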
# TAAR1 antagonist = antagonists of human TAAR1 | Q96RJ0 | CHO RD-HGA16 TAAR1, Fluo-8 calcium fluorescence, antagonist | inhibition, % at 3 µM | hit rate 1.5% among 360,000;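 active means inhibition above a per-plate cutoff, the mean inhibition of test compounds on that plate plus 3 SD, cut at about 49% in these data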;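 further: 0% = DMSO plus EC80 beta-PEA response and 100% = DMSO alone without agonist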
#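 Test system: RD-HGA16 CHO cells with stable hTAAR1 and Gα16 / Probe or stimulus: EC80 β-phenethylamine stimulus / Times: seeding 17-24 h prior, 75-min 37 °C, 30-min RT dye loading / Detection: Fluo-8 calcium-sensitive fluorescence / Read-out basis: % inhibition scaled between DMSO and EC80 PEA controls / Repeats: singlicate, one well per test compound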
# GPR7 antag = blocks human GPR7 receptor signaling | GPR7-expressing cells, fluorescence antagonist assay | P48145 | hit rate 1.1% among 290,000 | inhibition, % at 4.4 µM; in the data active means inhibition above about 16%, passing the limit was not always enough;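 further: cells stimulated with the agonist NPW; 0% = agonist with vehicle and 100% = vehicle without agonist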
# Target sequence (P48145 whole entry, looked up): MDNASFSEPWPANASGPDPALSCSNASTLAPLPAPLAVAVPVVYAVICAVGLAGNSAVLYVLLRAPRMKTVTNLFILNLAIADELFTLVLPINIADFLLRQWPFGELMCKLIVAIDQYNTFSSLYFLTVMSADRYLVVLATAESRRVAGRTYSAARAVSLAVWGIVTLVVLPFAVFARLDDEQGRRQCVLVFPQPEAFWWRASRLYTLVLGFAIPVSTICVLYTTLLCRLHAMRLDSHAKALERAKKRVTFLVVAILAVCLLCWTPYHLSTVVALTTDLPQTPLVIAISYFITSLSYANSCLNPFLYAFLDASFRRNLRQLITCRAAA
# OX1R antag-2 = antagonists of human orexin 1 receptor (OX1R); O43613; OX1R-expressing cells, FRET antagonist read-out; inhibition, % at 6.6 µM; hit rate 1.8% among 330,000; in the data active means inhibition mostly above about 38%, no sharp cut-off; inactive means mostly below about 40%;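 further: 0% = agonist challenge alone and 100% = reference antagonist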
# TAAR1 ag conf = confirmation of human TAAR1 agonists. shares compounds with TAAR1 agonist. CHO RD-HGA16 TAAR1, Fluo-8 calcium fluorescence; scaled: DMSO 0%, maximal phenethylamine 100%. activation, % at 3 µM. hit rate 82% among 2,400. AID 651783;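 active means activation above a cutoff set at the run's mean compound activation plus 3 SD, cut at about 39% in these data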
# Ga16 ag counter = nonselective agonist in parental cells, TAAR1 agonist counter-screen | activation, % at 3 µM | CHO-Ga16 parental, Fluo-8 calcium fluorescence; normalized to maximal ATP response, DMSO zero | shares compounds with TAAR1 agonist | hit rate 50% among 2,400 | AID 651787;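 active means activation above the run cutoff, the mean activation over all tested wells plus 3 SD, cut at about 12% in these data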;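 further: 0% = DMSO wells and 100% = maximal ATP response on the peak over basal ratio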
# TAAR1 desens = TAAR1 response desensitization, agonist counter-screen; shares compounds with TAAR1 agonist; CHO RD-HGA16 hTAAR1, Fluo-8 calcium, beta-PEA response inhibition; inhibition, % at 3 µM; hit rate 46% among 2,400;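 active means inhibition above the run cutoff, the mean inhibition of all test compounds plus 3 SD, cut at about 49% in these data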;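 further: beta-PEA stimulus applied at its EC80; loss of beta-PEA calcium signal after compound pretreatment read as receptor desensitization; 0% = DMSO with beta-PEA at EC80 and 100% = DMSO alone without agonist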
# Ga16 antag count = nonselective Ga16 antagonism, counter-screen; CHO-Ga16 ATP-induced calcium, Fluo-8 fluorescence; hit rate 39% among 2,400; shares compounds with TAAR1 agonist; AID 651952; inhibition, % at 3 µM;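 active means inhibition above the plate's mean compound inhibition plus 3 SD, computed per plate, cut at about 22% in these data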;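 further: 0% = EC80 ATP with DMSO and 100% = DMSO wells without ATP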
# Numbers without * were called inactive; x = not tested or not shown.
SMILES,CHO parental Ca,OX1R antag-1,TAAR1 agonist,TAAR1 antagonist,GPR7 antag,OX1R antag-2,TAAR1 ag conf,Ga16 ag counter,TAAR1 desens,Ga16 antag count
C[C@H](CO)N1C[C@H](C)[C@H](CN(C)S(=O)(=O)c2ccc(F)cc2)OCc2cnnn2CCCC1=O,x,x,6,-7,x,x,x,x,x,x
CSc1ncccc1C(=O)Nc1ccc(OC(F)(F)F)cc1,-1,3,2,4,8,13,x,x,x,x
O=C(NCCc1ccccc1)c1ccc2c(c1)OCCCO2,2,-12,46*,-1,-4,35,60*,0,11,2
COCCN(C(=O)COC(=O)CCCc1c[nH]c2ccccc12)c1c(N)n(Cc2ccccc2)c(=O)[nH]c1=O,x,x,2,5,x,x,x,x,x,x
CC1=CC(C)(C)N2C(=O)C3(SCC(=O)N3c3ccc(F)cc3)c3cc(C)cc1c32 (configuration not stated),12,-11,54*,34,11,7,39*,25*,27,28*
CC(CNC(=O)C1CCCCC1C(=O)O)c1ccccc1 (configuration not stated),-5,-3,x,x,-7,5,x,1,x,11
CCCCCC(=O)NNC(=O)c1c(O)c2ccccc2n(CC)c1=O,-19,-24,48*,8,-13,14,19,24*,-3,0
COc1cccc(C(=O)N[C@H](C(=O)N2CCC[C@H]2C(=O)NCCc2ccccc2Cl)C2CCCCC2)c1,x,x,52*,55*,x,x,79*,4,86*,5
Nc1ccn([C@@H]2O[C@H](CNCc3ccc(-c4cc(C(F)(F)F)ccc4Cl)o3)[C@@H](O)[C@H]2O)c(=O)n1,x,x,0,-19,x,x,x,x,x,x
COc1ccc(NC(=O)COc2ccc(Br)cc2)c(OC)c1,1,-16,68*,67*,-4,9,43*,13*,29,-3
O=C(CCCN=C1NS(=O)(=O)c2ccccc21)OCC(=O)c1ccc(F)cc1,4,12,67*,31,x,10,86*,33*,33,30*
COc1cccc(O)c1CN1CCC(C(=O)Nc2ccc(-c3cccc(C)c3)cc2)CC1,1,-2,53*,34,0,3,33,18*,41,37*
COc1cccc(-c2c(C(=O)N/N=C/C3CC=CCC3)nnn2-c2nonc2N)c1 (configuration not stated),-1,-11,4,-3,-8,34,x,x,x,x
O=C(Nc1ccc(S(=O)(=O)Nc2ncccn2)cc1)c1ccc(Br)cc1,x,x,2,1,x,x,x,x,x,x
COc1cccc(N=C2NC(=O)/C(=C/c3cc([N+](=O)[O-])ccc3O)S2)c1,12,16,7,-6,-1,-7,x,x,x,x
OC(CNCCc1ccc(C(F)(F)F)cc1)COc1cccc2ccccc12 (configuration not stated),25,2,60*,22,-3,8,60*,29*,64*,44*
FC(F)Oc1ccccc1NC(=S)NCCc1ccccc1,-18,-20,51*,-14,x,4,77*,5,35,5
COc1ccc(OC)c(NC(=O)C2(C)CCN2CCc2ccccc2)c1 (configuration not stated),x,x,18,20,x,x,x,x,x,x
COc1cc(=O)n(C)c2ccccc12,11,-6,3,-21,4,1,x,x,x,x
O=C1/C(=C\c2ccc([N+](=O)[O-])cc2)CCc2ccccc21,-9,-3,0,-29,-10,9,x,x,x,x
O=C(c1cccnc1)N1CCc2ccccc2C1,-4,-5,59*,-6,4,26,40*,2,3,8
COc1ccc(NC(=O)CSc2nc3sc(C)cc3c(=O)n2C)cc1,0,-18,-1,-15,-6,12,x,x,x,x
CCOC(=O)N1CCC(NC(=O)CN2C(=O)C(CC)Oc3ccc(C)cc32)CC1 (configuration not stated),-15,-21,0,-42,-10,14,x,x,x,x
O=C(CC1C(=O)NCCN1CC1CCCCC1)NCCc1ccc(F)cc1 (configuration not stated),-18,-27,45*,-17,13,10,50*,0,5,2
O=C(NN1C(=O)C2C(c3ccccc3)C=CC(c3ccccc3)C2C1=O)c1ccncc1 (configuration not stated),-4,9,47*,24,-3,11,18,16*,17,9
SMILES,CHO parental Ca,OX1R antag-1,TAAR1 agonist,TAAR1 antagonist,GPR7 antag,OX1R antag-2,TAAR1 ag conf,Ga16 ag counter,TAAR1 desens,Ga16 antag count
Nc1nonc1-n1nnc(C(=O)N/N=C/c2ccco2)c1-c1ccccc1,-12,-16,100*,-6,-8,30,72*,47*,12,0
N#Cc1cccnc1N1CCN(C(C(=O)NC2CCCC2)c2ccco2)CC1 (configuration not stated),x,x,10,-21,x,x,x,x,x,x
Cc1ccc(NC(=O)/C(=C/c2cccc([N+](=O)[O-])c2)NC(=O)C2CCCCC2)cc1,-18,-28,3,-14,-1,5,x,x,x,x
COC(=O)C1=C(C)N(Cc2cccc(C(F)(F)F)c2)C(=NCC2CC2)NC1c1cccc(F)c1 (configuration not stated),x,x,131*,97*,x,x,104*,70*,92*,81*
CCC(=O)N(CC)c1nc(-c2cc(OC)ccc2OC)cs1,-18,-27,50*,43,-16,15,45*,35*,39,26*
O=c1c2ccc([N+](=O)[O-])cc2ncn1Cc1ccccc1C(F)(F)F,-7,-22,51*,7,-13,25,8,22*,-2,12
O=C1NC[C@@H](CCCCN2C[C@H](Cc3ccccc3)N(CCC3CCCCC3)C(=O)C2=O)N(CC2CCCCC2)C1=O,x,x,7,-35,x,x,x,x,x,x
Fc1cc(F)c(C2SCCN2C(=S)Nc2cccc(C(F)(F)F)c2)c(F)c1 (configuration not stated),-4,0,66*,3,10,-4,52*,31*,56*,38*
O=C(COc1ccc(S(=O)(=O)Nc2ccc(Cl)cc2)cc1)N1CCOCC1,4,14,57*,30,13,-1,56*,31*,15,16
CCCCN(C)C(=O)c1ccc(Nc2nc(C(N)Cc3ccccc3)cs2)nc1 (configuration not stated),x,x,49*,24,x,x,73*,16*,54*,32*
Cc1noc(NS(=O)(=O)c2ccc(NS(=O)(=O)c3ccc(C(C)(C)C)cc3)cc2)c1C,x,x,0,-17,x,x,x,x,x,x

# Compound activity deposited in PubChem by The Scripps Research Institute Molecular Screening Center.
